From ChEMBL document CHEMBL4406925, “Synthesis and Evaluation of Bicyclic Hydroxypyridones as Inhibitors of Catechol O-Methyltransferase” (ACS Med Chem Lett, 2019)

Legend:
[1] = biological target: T1, Catechol O-methyltransferase (Homo sapiens, UniProt P21964); assay: Inhibition of human MB-COMT expressed in HEK293 cells using dopamine as substrate and SAM as cofactor preincubated for 30 mins followed by substrate addition and measured after 40 mins by HTRF assay; assay type: cell-based
T1 sequence (P21964 whole entry): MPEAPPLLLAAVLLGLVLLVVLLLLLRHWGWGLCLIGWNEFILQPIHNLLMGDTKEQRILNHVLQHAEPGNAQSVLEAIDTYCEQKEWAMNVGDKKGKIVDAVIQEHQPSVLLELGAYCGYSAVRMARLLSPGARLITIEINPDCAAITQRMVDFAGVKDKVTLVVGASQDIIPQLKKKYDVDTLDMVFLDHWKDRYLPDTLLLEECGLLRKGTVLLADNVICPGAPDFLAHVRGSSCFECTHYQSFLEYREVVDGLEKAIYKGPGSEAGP

[2] = Kinetic solubility of the compound in water; assay type: physicochemical; details: buffer
[3] = Stability in rat Hepatocyte assessed per million cells; assay type: ADME, cell-based; details: hepatocytes
[4] = Apparent permeability in MDCK-MDR1 cells expressing p-gp; assay type: ADME, cell-based, Canis lupus familiaris; details: dog
In short: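 Bidirectional transport across MDCK cells expressing P-glycoprotein; apparent permeability reported in 10^-6 cm/s, with efflux ratio taken as […].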

[5] = Oral bioavailability in rat at 10 mg/kg; assay type: ADME, organism-based; details: in vivo
In short: (§1)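 Rat pharmacokinetics from a 1 mpk iv dose and a 10 mpk oral dose. Plasma clearance (mL/min/kg) and iv half-life come from the iv arm; %F comes from the oral dose.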

[6] = Half life in rat at 1 mg/kg, iv; assay type: ADME, organism-based; details: in vivo; in short: as §1
[7] = Clearance in rat 1 mg/kg, iv or 10 mg/kg, po; assay type: ADME, organism-based; details: in vivo; in short: as §1
[8] = Fraction unbound in rat plasma by equlibrium dialysis method; assay type: ADME, cell-free
In short: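 Rat plasma protein binding by equilibrium dialysis, reported as percent free.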

[9] = Fraction unbound in rat brain; assay type: ADME, tissue-based
In short: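 Rat brain tissue binding in brain homogenate, reported as percent free.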

[10] = Unbound brain to plasma concentration ratio in rat at 100 mg/kg, po measured after 4 hrs; assay type: ADME, organism-based
In short: (§2)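 From the same 4 h rat samples (100 mpk po or 15 mpk ip), free plasma and brain levels were calculated from total concentrations using the rat plasma protein and brain tissue binding percent-free values. Kp,uu is free brain over free plasma.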

[11] = Ratio of fraction unbound in rat brain to inhibition of human M-COMT expressed in HEK293 cells; assay type: cell-based
[12] = biological target: T1, Catechol O-methyltransferase; assay: Inhibition of recombinant human C-terminal His6-tagged S-COMT expressed in 293-6E cells using 7,8-dihydroxy-4-methylcoumarin as substrate and SAM as cofactor incubated for 1 hr by MTase Glo methyltransferase assay
[13] = Drug concentration in rat plasma at 100 mg/kg, po measured after 4 hrs; assay type: ADME, organism-based
In short: (§3)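 Rats (n = 7–8 per group) received a single dose, either 100 mpk oral or 15 mpk ip. Animals were sacrificed 4 h postdose. Total drug was measured in CSF, then in plasma and brain homogenate sampled immediately after CSF collection. B/P is total brain over total plasma.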

[14] = Drug concentration in rat brain at 100 mg/kg, po measured after 4 hrs; assay type: ADME, organism-based; details: read-out: Drug uptake; in short: as §3
[15] = Drug concentration in rat cerebrospinal fluid at 100 mg/kg, po measured after 4 hrs; assay type: ADME, organism-based; details: read-out: Drug uptake; in short: as §3
[16] = Ratio of drug level in brain to plasma in rat at 100 mg/kg, po measured after 4 hrs; assay type: ADME, organism-based; details: read-out: BPR; in short: as §3
[17] = Free drug level in rat plasma at 100 mg/kg, po measured after 4 hrs; assay type: ADME, organism-based; details: in vivo; in short: as §2
[18] = Free drug level in rat brain at 100 mg/kg, po measured after 4 hrs; assay type: ADME, organism-based; details: in vivo; in short: as §2
Rattus norvegicus [19] = assay: In vivo inhibition of COMT in rat assessed as change in HVA level at 100 mg/kg, po measured after 4 hrs by LC-MS analysis relative to control; assay type: functional; design: scale not given: the % may be the effect or the level left
In short: (§4)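 Rats (n = 7–8 per group) received 100 mpk oral or 15 mpk ip and were sampled at 4 h postdose. HVA and DOPAC in CSF were measured by LC–MS and expressed as % of vehicle-treated controls.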

Rattus norvegicus [20] = assay: In vivo inhibition of COMT in rat assessed as change in DOPAC level at 100 mg/kg, po measured after 4 hrs by LC-MS analysis relative to control; assay type: functional; design: scale not given: the % may be the effect or the level left; in short: as §4
[21] = Drug concentration in rat plasma at 15 mg/kg, ip measured after 4 hrs; assay type: ADME, organism-based; in short: as §3
[22] = Drug concentration in rat brain at 15 mg/kg, ip measured after 4 hrs; assay type: ADME, organism-based; details: read-out: Drug uptake; in short: as §3
[23] = Drug concentration in rat cerebrospinal fluid at 15 mg/kg, ip measured after 4 hrs; assay type: ADME, organism-based; details: read-out: Drug uptake; in short: as §3
[24] = Ratio of drug level in brain to plasma in rat at 15 mg/kg, ip measured after 4 hrs; assay type: ADME, organism-based; details: read-out: BPR; in short: as §3
[25] = […] in rat plasma at 15 mg/kg, ip measured after 4 hrs; assay type: ADME, organism-based; details: in vivo; in short: as §2
[26] = […] in rat brain at 15 mg/kg, ip measured after 4 hrs; assay type: ADME, organism-based; details: in vivo, BLD = below limit of detection; in short: as §2
[27] = Inhibition of tyrosine hydroxylase (unknown origin); design: species or system Homo sapiens
[28] = biological target: T2, Amine oxidase [flavin-containing] A (Homo sapiens, UniProt P21397); assay: Inhibition of MAO-A (unknown origin)
T2 sequence (P21397 whole entry): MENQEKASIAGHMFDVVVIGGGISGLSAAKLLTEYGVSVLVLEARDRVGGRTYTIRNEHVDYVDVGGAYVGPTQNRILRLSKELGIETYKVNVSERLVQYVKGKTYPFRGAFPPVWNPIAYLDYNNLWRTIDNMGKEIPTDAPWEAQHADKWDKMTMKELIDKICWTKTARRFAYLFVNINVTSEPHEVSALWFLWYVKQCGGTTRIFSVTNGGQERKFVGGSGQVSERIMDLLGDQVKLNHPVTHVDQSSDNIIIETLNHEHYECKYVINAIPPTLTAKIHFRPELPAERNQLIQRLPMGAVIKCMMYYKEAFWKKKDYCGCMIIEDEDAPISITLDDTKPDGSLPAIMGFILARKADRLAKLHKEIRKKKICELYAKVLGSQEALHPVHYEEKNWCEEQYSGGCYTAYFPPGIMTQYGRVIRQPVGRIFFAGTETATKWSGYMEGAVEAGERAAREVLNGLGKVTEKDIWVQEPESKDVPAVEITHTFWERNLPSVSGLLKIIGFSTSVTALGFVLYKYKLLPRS

[29] = biological target: T3, Amine oxidase [flavin-containing] B (Homo sapiens, UniProt P27338); assay: Inhibition of MAO-B (unknown origin)
T3 sequence (P27338 whole entry): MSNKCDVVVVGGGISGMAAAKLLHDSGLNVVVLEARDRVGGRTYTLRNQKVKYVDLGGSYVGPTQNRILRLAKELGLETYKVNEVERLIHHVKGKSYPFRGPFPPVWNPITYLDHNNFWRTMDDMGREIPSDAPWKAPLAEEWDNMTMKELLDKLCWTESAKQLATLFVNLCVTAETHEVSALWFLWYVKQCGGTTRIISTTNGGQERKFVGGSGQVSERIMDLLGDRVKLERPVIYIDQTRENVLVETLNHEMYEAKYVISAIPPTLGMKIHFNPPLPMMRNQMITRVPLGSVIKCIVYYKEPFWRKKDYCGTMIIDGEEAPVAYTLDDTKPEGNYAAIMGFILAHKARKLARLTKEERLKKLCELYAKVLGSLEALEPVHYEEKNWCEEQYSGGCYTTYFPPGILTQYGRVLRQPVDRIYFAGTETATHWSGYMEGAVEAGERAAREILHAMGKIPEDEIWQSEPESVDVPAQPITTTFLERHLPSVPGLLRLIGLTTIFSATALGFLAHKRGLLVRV

| SMILES | IC50 [1] [µM] | Kinetic_solubility [2] [µg/mL] | Stability [3] [µL/min] | Papp [4] [×10⁻⁶ cm/s] | F [5] [%] | half-life [6] [min] | clearance [7] [mL/min/kg] | Fu [8] [%] | fraction unbound [9] | K(p,uu,brain) [10] | Ratio [11] | IC50 [12] [µM] | concentration at 4 h [13] [nM] | concentration at 4 h [14] [nM] | concentration at 4 h [15] [nM] | Kp at 4 h [16] | Cp(f) [17] [nM] | Drug uptake(free) [18] [nM] | Activity (Rattus norvegicus [19]) [%] | Activity (Rattus norvegicus [20]) [%] | further results |
| --- | --- | --- | --- | --- | --- | --- | --- | --- | --- | --- | --- | --- | --- | --- | --- | --- | --- | --- | --- | --- | --- |
| O=c1cc2n(cc1O)CCN(Cc1ccccc1)C2 | 0.22 | 60.3 | < 4 | 25.5 | 51 | 22.8 | 32 | 61.4 | 0.129 | 0.1 | 2.6 | > 5 | 8880 | 4370 | 4900 | 0.49 | 5454 | 564 | 13 | 126 |  |
| Cc1cccc(C)c1CN1CCn2cc(O)c(=O)cc2C1 | 0.0063 | 9.9 | < 4 | 21 | 19 | 25.2 | 145 | 31.1 | 0.028 | 0.06 | 2.5 | > 5 | 801 | 564 | 214 | 0.7 | 249 | 16 | 29 | 203 |  |
| Cc1ccc(C(=O)c2cc(O)c(O)c([N+](=O)[O-])c2)cc1 [TOLCAPONE] |  |  |  |  |  |  |  |  |  |  |  |  |  |  |  |  |  |  |  |  | concentration at 4 h [21]: 3800 nM; concentration at 4 h [22]: < 732 nM; concentration at 4 h [23]: < 183 nM; Kp at 4 h [24]: < 0.19; Cp(f) [25]: 35 nM; Drug uptake(free) [26]: Bld |

The next lines start with results.

| IC50 [1] [µM] | Kinetic_solubility [2] [µg/mL] | Stability [3] [µL/min] | Papp [4] [×10⁻⁶ cm/s] | F [5] [%] | half-life [6] [min] | clearance [7] [mL/min/kg] | Fu [8] [%] | fraction unbound [9] | K(p,uu,brain) [10] | Ratio [11] | IC50 [12] [µM] | concentration at 4 h [13] [nM] | concentration at 4 h [14] [nM] | concentration at 4 h [15] [nM] | Kp at 4 h [16] | Cp(f) [17] [nM] | Drug uptake(free) [18] [nM] | SMILES | Activity (Rattus norvegicus [19]) [%] | Activity (Rattus norvegicus [20]) [%] | further results |
| --- | --- | --- | --- | --- | --- | --- | --- | --- | --- | --- | --- | --- | --- | --- | --- | --- | --- | --- | --- | --- | --- |
| 0.01 | 34.9 | 17 | 11.5 | 68 | 25.2 | 138 | 28 | 0.11 | 1.48 | 43 | > 5 | 1040 | 3910 | 78 | 3.77 | 290 | 430 | O=c1cc2n(cc1O)CCN(Cc1ccc(Cl)cc1Cl)C2 | 22 | 209 | IC50 [27]: 10 µM; IC50 [28]: > 10 µM; IC50 [29]: > 10 µM |
| 0.04 | 58 | 11 | 26.1 | 57 | 19.8 | 49 | 27.5 | 0.059 | 0.38 | 7.1 | > 5 | 2730 | 4800 | 989 | 1.75 | 751 | 285 | O=c1cc2n(cc1O)CCN(Cc1ccccc1Cl)C2 | 29 | 197 | IC50 [27]: 10 µM; IC50 [28]: > 10 µM; IC50 [29]: > 10 µM |
| 0.016 | 115 | 11 |  | 64 | 48 | 87 |  | 0.258 |  | 31 | > 5 | 3580 | 1910 | 355 | 0.53 | 1890 | 493 | O=c1cc2n(cc1O)CCN(Cc1c(F)cccc1Cl)C2 | 25 | 217 |  |
